Measurements as given in ChEMBL document CHEMBL1153232, “Synthesis and screening of a CaaL peptide library versus FTase reveals a surprising number of substrates” (Bioorg Med Chem Lett, 2010).
The source made the active and inactive calls. The rule behind the calls is not given here. Peptide text beside a SMILES is read from it. * marks the point of attachment. Dansyl = CN(C)c1cccc2c(S(=O)(=O)*)cccc12

Columns and labels:
[1] = target: Protein farnesyltransferase subunit beta (Homo sapiens) (UniProt P49356); assay: Ratio of kcat to km for FTase in presence of farnesyl diphosphate
Protein farnesyltransferase subunit beta (Homo sapiens), sequence (P49356 whole entry): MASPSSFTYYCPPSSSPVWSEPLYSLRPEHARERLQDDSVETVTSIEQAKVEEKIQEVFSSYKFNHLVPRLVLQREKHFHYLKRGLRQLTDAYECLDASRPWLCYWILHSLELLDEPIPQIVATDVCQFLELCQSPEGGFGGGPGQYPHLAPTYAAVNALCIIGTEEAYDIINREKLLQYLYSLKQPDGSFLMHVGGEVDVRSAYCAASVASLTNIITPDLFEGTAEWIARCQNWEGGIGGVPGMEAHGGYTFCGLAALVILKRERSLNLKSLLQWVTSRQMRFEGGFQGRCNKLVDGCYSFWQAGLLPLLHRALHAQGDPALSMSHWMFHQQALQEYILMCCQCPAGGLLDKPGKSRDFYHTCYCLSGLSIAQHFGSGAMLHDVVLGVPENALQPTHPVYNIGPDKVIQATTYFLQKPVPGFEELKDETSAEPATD
In short: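 Steady-state kinetics at saturating FPP (10 μM), 0.2-10 μM dansyl peptide, 20-100 nM FTase (at least 5-fold below peptide). Buffer: 50 mM HEPPSO pH 7.8, 5 mM TCEP, 5 mM MgCl2, 25 °C. Peptide preincubated 20 min in buffer, then FTase and FPP added. Fluorescence (ex 340, em 520 nm) followed over time and converted to kcat/KM.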

[2] = target: Protein farnesyltransferase subunit beta (Homo sapiens) (UniProt P49356); assay: Activity at FTase assessed as formation of farnesylated peptide after 60 mins by HPLC
In short: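 Peptide (3 μM) with 9 μM FPP and recombinant mammalian FTase (0.05 μM), incubated 60 min. HPLC scored conversion to farnesylated peptide: complete; nearly complete; 25% to 50%; less than 25%; no product.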

[3] = target: Protein farnesyltransferase subunit beta (Homo sapiens) (UniProt P49356); assay: Substrate activity for FTase assessed as increase in fluorescence by spectrofluorimetry in presence of farnesyl diphosphate relative to DnGCVLS; design: concentration or dose not given beside the values

SMILES	Ratio [1] [mM⁻¹ s⁻¹]	Activity [2]	Activity [3] [%]
CC[C@H](C)[C@H](NC(=O)[C@@H](NC(=O)[C@H](CS)NC(=O)CNS(=O)(=O)c1cccc2c(N(C)C)cccc12)C(C)C)C(=O)N[C@@H](CC(C)C)C(=O)O (Dansyl-GCVIL-OH)	47	Active	52
CC[C@H](C)[C@H](NC(=O)[C@H](CS)NC(=O)[C@H](CS)NC(=O)CNS(=O)(=O)c1cccc2c(N(C)C)cccc12)C(=O)N[C@@H](CC(C)C)C(=O)O (Dansyl-GCCIL-OH)	23	Active	61
